Source: PMC8361981 (Chemistry (Weinheim an Der Bergstrasse, Germany), 2021)

What was measured:
[1] = tested on: EV71 BrCr laboratory-adapted strain; assay: Anti-EV71 assay, BrCr laboratory-adapted strain in RD cells; format: cell-based, Enterovirus A71
In short: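 Enterovirus A71 BrCr (laboratory-adapted) was grown in rhabdomyosarcoma (RD) cells with test compound. EC50 is the concentration reducing virus-induced cytopathic effect by 50%. CC50 is the 50% loss of viability in compound-treated, uninfected RD cells run in a similar setup. SI = CC50/EC50.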

[2] = Cell viability of compound-treated, uninfected RD cells; format: cell-based; settings: human, uninfected rhabdomyosarcoma (RD) cells
In short: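 Compound-treated, uninfected RD cells run in a setup parallel to the EV71 BrCr cytopathic-effect reduction assay in RD cells. CC50 is the concentration giving a 50 % reduction in cell viability. Selectivity index is CC50/EC50.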

[3] = biological target: recombinant HIV-1 IIIB gp120 (Human immunodeficiency virus type 1 group M subtype B, UniProt P04578); assay: Surface plasmon resonance; format: binding
In short: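 Recombinant HIV-1 IIIB gp120, produced in Chinese hamster ovary cells, was immobilised as a monomer on a sensor chip. Test compound was passed over at 0.1–6.25 μM in two-fold dilution steps. Real-time binding responses were fitted to a 1:1 Langmuir model to obtain affinity and kinetic constants.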

[4] = Cytotoxicity in MT-4 cells; format: cell-based; settings: human
In short: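 Cytostatic read-out alongside the HIV cytopathicity assay. CC50 is the concentration that inhibits CD4 T cell proliferation by 50 %. Selectivity index is CC50/EC50.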

HIV-2 (ROD) = assay: Anti-HIV-2; format: cell-based; settings: Human immunodeficiency virus 2, CD4+ T cell, read-out: EC50 HIV-2/ROD
HIV-1 (NL4.3) = assay: Anti-HIV-1; format: cell-based; settings: for EC50: Human immunodeficiency virus 1, CD4+ T cell, read-out: EC50 HIV-1/NL4.3

Row | Compound | SI selectivity index (CC50/EC50) ([1]; EV71 BrCr in RD cells, Table 3) | EC50 ([1]; Enterovirus A, EV71, RD, read-out: EC50 EV71 BrCr) | CC50 at 3 days [2] | Kd [3] | kd ([3]; SPR, 1:1 Langmuir model, four replicates, 25 °C) | binding to gp120 (in words) ([3]; SPR, concentration-dependent) | kon ([3]; read-out: ka) | CC50 at 5 days [4] | EC50 (HIV-2 (ROD)) | EC50 (HIV-1 (NL4.3)) | SI selectivity index (CC50/EC50) (HIV-1 (NL4.3); anti-HIV, Table 1)
1 | CCOC(=O)c1ccc(OCCC2CCN(c3ccc(C)nn3)CC2)cc1 [Pirodavir] | >333 | 0.3 ± 0.1 µM | > 100 µM |  |  |  |  |  |  |  | 
2 | CN[C@@H]1[C@H](O[C@@H]2OC[C@@H](O)[C@H](O)[C@H]2O)[C@@H](O)[C@H](O[C@H]2c3cc(C)c(C(=O)N[C@H](C)C(=O)O)c(O)c3-c3c(cc4c(c3O)C(=O)c3cc(OC)cc(O)c3C4=O)[C@@H]2O)O[C@@H]1C [Pradimicin A (PRM‐A), Pradimicin A] |  |  |  | 6.52 ± 0.11 µM | 12.64±2.92 (10^−3)(1/s) | binds to gp120 | 1930 ± 420 M⁻¹ s⁻¹ | > 100 µM | 5.9 ± 3.7 µM | 3.3 ± 1.2 µM | > 30.3
3 | C[C@H](Cn1cnc2c(N)ncnc21)OCP(=O)(O)O [Tenofovir (PMPA), Tenofovir] |  |  |  |  |  |  |  | > 100 µM | 1 µM | 4.74 µM | 
